This note sets out measurements from publication PMC10580252 (Experimental and Therapeutic Medicine, 2023).

For series [1], the system named is Hep3B-luc in situ transplanted tumours. Put plainly: Antitumour activity in Hep3B-luc orthotopic xenograft model. Type of series: in vivo, BALB/c nude mice. As to conditions: intragastric 50 mg/kg ART once daily for 24 days, n=3. The procedure, abridged:
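Female BALB/c nude mice, 6-8 weeks, received 3x10^6 Hep3B-luc cells in 0.02 ml PBS:Matrigel (1:1) in the left hepatic lobe. They were randomized into four groups (including untreated control) once tumour fluorescence reached ~10^7. Test formulations were given intragastrically once daily for 24 days. Tumour signal and body weight were measured twice weekly. Inhibition = (ROIcontrol−ROIdrug)/ROIcontrol ×100% from mean tumour signals.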

Series [2] in a line: Pharmacokinetics studies in rats. It counts as in vivo. The following applies: male, SD, rat, plasma, po, 50 mg/kg.
Series [3] concerns HepG2 cells. The series can be described thus: Cellular uptake of NR-labelled NPs, flow cytometry. It counts as cell-based. As to conditions: HepG2, NR 50 µg/ml, 0.5, 1 or 4 h. The procedure, abridged: (§1)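 Cells were seeded at 2x10^5 per well and cultured 24 h. They were co-incubated with Nile red-labelled nanoparticles at equal Nile red 50 µg/ml, then washed thrice with cold PBS and incubated a further 0.5, 1 or 4 h. Intracellular fluorescence was read by flow cytometry. Controls were untreated cells, free Nile red, and Nile red in unmodified PEG-PLGA nanoparticles.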

A short description of series [4]: Hepatoma-targeted and bio-distribution detection. The following applies: tumour model mice, intragastric NR 20 mg/kg. Type of series: in vivo, BALB/c nude mice.
Series [5] concerns A549 cells. Put plainly: Cellular uptake of NR-labelled NPs, flow cytometry. Type of series: cell-based. As to conditions: A549, NR 50 µg/ml, 0.5, 1 or 4 h. The procedure, abridged: as §1
(A flow cytometer gives signals particle by particle.)

As a reminder, the AUC(0-inf) is the area under the concentration-time curve extrapolated to infinity. The AUC(0-t) is exposure summed from dosing to a finite time, without extrapolation to infinity. The low end stands for less exposure, the high end for more exposure. By Cmax is commonly meant the maximum level reached in the sampled fluid or tissue. Broadly, the MRT is a mean duration of stay, worked out from the concentration-time curve. The Tmax is the time from dosing to the highest level. Broadly, the half-life is how long it takes for the measured level to halve. The low end stands for rapid decline, the high end for slow decline.

The structures appear in SMILES notation.

With `C[C@H]1[C@H](OC(=O)CCC(=O)O)O[C@@H]2O[C@@]3(C)CC[C@H]4[C@H](C)CC[C@@H]1[C@@]24OO3` [ART, Artesunate], in series [1], the “Bioluminescence (ROI) (PG-21)” value is 4.49±0.55 x10^9 photons/sec. In series [2], this molecule yielded an AUC(0-inf) of 2540 ng·h/mL, an AUC(0-t) of 2540 ng·h/mL, a Cmax of 4580 ng/mL and an MRT of 30 min. Also, in series [2], the time to peak (Tmax) was found to be 15 min and the half-life was 15 min.
Take `CCN(CC)c1ccc2nc3c4ccccc4c(=O)cc-3oc2c1` [NR, Nile red]: the “Cellular fluorescence (uptake)” value in series [3] and in series [5] was “little fluorescence” each time. Moreover, in series [4], the “In vivo NR fluorescence in whole body and liver” value was “lower fluorescence levels at 2 h”.
